Experimental data as given in paper PMC12936682 (Journal of Pharmaceutical Analysis, 2025).
Read-outs that look alike come from different tables or passages of the source.

Key:
Notum [1] = target: T1, Notum (Homo sapiens, UniProt Q6P988); assay: Notum inhibition assay; assay type: biochemical; conditions: for time-dependence of Notum inhibition: pre-incubation 3 and 33 min; for inhibition manner against Notum: inhibition kinetic analyses, Lineweaver-Burk plots
T1 sequence (Q6P988 20-496): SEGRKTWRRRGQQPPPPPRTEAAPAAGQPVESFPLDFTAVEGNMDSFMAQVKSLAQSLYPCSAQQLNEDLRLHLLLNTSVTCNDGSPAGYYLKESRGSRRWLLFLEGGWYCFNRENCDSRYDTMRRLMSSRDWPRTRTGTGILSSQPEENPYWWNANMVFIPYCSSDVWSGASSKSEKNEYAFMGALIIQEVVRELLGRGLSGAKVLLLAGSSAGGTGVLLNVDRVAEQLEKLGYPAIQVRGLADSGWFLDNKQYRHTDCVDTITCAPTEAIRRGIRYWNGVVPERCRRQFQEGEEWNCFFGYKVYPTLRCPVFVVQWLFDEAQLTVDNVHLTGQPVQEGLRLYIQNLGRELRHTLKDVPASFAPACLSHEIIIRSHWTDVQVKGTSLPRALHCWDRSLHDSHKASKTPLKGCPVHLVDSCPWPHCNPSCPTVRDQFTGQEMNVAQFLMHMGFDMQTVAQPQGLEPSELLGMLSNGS
How it was run: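 Notum expressed and purified per an earlier protocol. The 200 μL mix held 10 μM OPTS, 0.1 M Tris-HCl pH 7.4 and inhibitor, preincubated at 37 °C for 3 min. For time-dependence, parallel preincubations of 3 and 33 min ran before OPTS addition. Product fluorescence was read at ex 403/em 510 nm after subtracting no-enzyme blanks. IC50 came from nonlinear regression.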

MC3T3-E1 cells [2] = assay: CCK-8 cell viability assay; assay type: cell-based; conditions: CCK-8, Fig. S5
MC3T3-E1 cells [3] = assay: Osteoblast differentiation: ALP level, ALP staining and alizarin red S staining; assay type: cell-based; conditions: for level of ALP: MC3T3-E1 osteoblasts, induced differentiation 5 days, Fig. S6
How it was run: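 MC3T3-E1 cells were grown in DMEM with 10% FBS and 1% penicillin-streptomycin at 37 °C, 5% CO2. Cells were seeded at 2 × 10³ cells/well for 24 h, then moved to induction medium (10 mM β-glycerophosphate, ascorbic acid) with Dex and test compound added together. ALP staining (BCIP/NBT) followed 7 days and 4% paraformaldehyde fixation (RT, 15 min). ARS staining followed 21 days. Both were viewed by microscope.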

Notum [4] = target: T1, Notum; conditions: cited from earlier work
MC3T3-E1 cells [5] = assay: RNA sequencing of Dex-challenged osteoblasts; assay type: cell-based
How it was run: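 Dex-treated MC3T3-E1 cells then received test compound and were cultured for 7 days. Total RNA was extracted from control (DMSO), Dex and Dex plus test compound groups for sequencing.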

healthy mice = assay: Safety assessment of rhein in mice; assay type: in vivo, C57BL/6J mice; conditions: 200 mg/kg orally once daily for 14 days, vs control
How it was run: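 One group received 0.5% CMC-Na vehicle. The other received test compound at 200 mg/kg orally once daily for 14 days. At the end, serum plus heart, liver, spleen, lung and kidney were collected. Data are mean ± standard deviation, compared by Student's t-test (P < 0.05).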

[6] = tested on: Dex-induced osteoporosis mice; assay: In vivo anti-osteoporosis effects in Dex-induced osteoporosis mice; parameters: species or system C57BL/6J mice; conditions: for cortical and cancellous bones (micro-CT, H&E): rhein 40 and 80 mg/kg i.g. 5 weeks, PTH i.p., vs Dex
[7] = cited from earlier work
[8] = cited from earlier work; remark: listed apart in the source
[9] = treatment 7 days, Dex-challenged MC3T3-E1

| Compound | IC50 (Notum [1]) | time-dependence of Notum inhibition (Notum [1]) | Ki (Notum [1]) | inhibition manner against Notum (Notum [1]) | growth rates of MC3T3-E1 cells (MC3T3-E1 cells [2]) | level of ALP (MC3T3-E1 cells [3]) | cortical and cancellous bones (micro-CT, H&E) [6] | other results |
| --- | --- | --- | --- | --- | --- | --- | --- | --- |
| Cc1cc(O)c2c(c1)C(=O)c1cccc(O)c1C2=O [Chrysophanol] | 946 ± 55.1 nM | not time-dependent | – | – | – | – | – | – |
| Cc1cc(O)c2c(c1)C(=O)c1cc(O)cc(O)c1C2=O [Emodin] | 286 ± 23.5 nM | not time-dependent | 276 nM | competitive | not enhanced | significantly up-regulated | – | pro-differentiation effects on MC3T3-E1 cells (MC3T3-E1 cells [3]; relative high dose 5 μM): slight pro-differentiation effects |
| C=C1C(=O)O[C@@H]2C[C@@]3(C)CCCC(=C)[C@@H]3C[C@H]12 [Isoalantolactone] | – | – | – | – | – | – | – | IC50 (Notum [4]; previously reported natural Notum inhibitor ref 41): 60.6 nM |
| O=C(O)c1cc(O)c2c(c1)C(=O)c1cccc(O)c1C2=O [Rhein] | 9.98 ± 0.84 nM | not time-dependent | 13.6 nM | competitive | not enhanced | significantly up-regulated | thickened significantly | reduced ALP staining intensity and decreased matrix mineralisation level (MC3T3-E1 cells [3]; 0.5 μM, Dex-challenged MC3T3-E1 cells): totally restored; ALP staining intensity and matrix mineralisation level of osteoblasts (MC3T3-E1 cells [3]; dose-dependent, ALP day 7, ARS day 21, Dex-treated MC3T3-E1): significantly increased; pro-differentiation effects on MC3T3-E1 cells (MC3T3-E1 cells [3]; low dose 0.5 μM): more significant pro-differentiation effects; expression of Wnt signaling-related genes (WNT6, GSK3β) and osteogenic differentiation-related genes (RUNX2, BMP4) (MC3T3-E1 cells [5]; Dex-challenged MC3T3-E1, RNA sequencing): significantly restored; genes downregulated in comparison to the Dex-challenged group (MC3T3-E1 cells [5]; [9]): 78; genes upregulated in comparison to the Dex-challenged group (MC3T3-E1 cells [5]; [9]): 67; body weight at the outset and at the end of animal tests (healthy mice): no noticeable discrepancy; serum safety indicators (ALB, ALP, ALT, AST, CK, CREA, GLU, TC, TG, TP, BUN) (healthy mice): no significant difference; Notum expression levels in cortical bone (immunofluorescence) ([6]; Dex-challenged mice treated with rhein): significantly suppressed; BV/TV and BMD at the distal femur ([6]; rhein group, micro-CT): did not increase significantly; BMD increase at the mid femur ([6]; rhein group, micro-CT, compared with distal femur): more prominent; oral bioavailability [7]: very lower; metabolic stability [8]: poor |
| Cn1c(=O)c2c(ncn2C)n(C)c1=O [caffeine] | – | – | – | – | – | – | – | IC50 (Notum [4]; previously reported natural Notum inhibitor ref 46): 200000 nM |
| parathyroid hormone 1–34 [PTH, reference compound] | – | – | – | – | – | – | thickened significantly | – |
